Test results as given in ChEMBL document CHEMBL1122519, “Bispyridinamines: a new class of topical antimicrobial agents as inhibitors of dental plaque” (1984).

What was measured:
[1] = test system: Pseudomonas aeruginosa; assay: Minimum antimicrobial inhibitory concentration against Pseudomonas aeruginosa MGH-2; type: functional
Procedure, shortened: (§1)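 Serial twofold tube dilution in tryptose phosphate broth. Each compound was prepared as a 1000 μg/mL aqueous stock and diluted in double-strength broth, then 2×10^5 cells were added. Tubes were incubated aerobically at 37 °C for 24 h. The MIC was taken as the lowest concentration with no visible growth.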

[2] = test system: Klebsiella pneumoniae; assay: Minimum inhibitory concentration against Klebsiella pneumonia 39645; type: functional; procedure, shortened: as §1
[3] = test system: Streptococcus mutans; assay: Minimum plaque inhibitory concentration using a standard test organism, Streptococcus mutans OMZ-61; type: functional, organism-based
Procedure, shortened: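 Ceramic hydroxylapatite plates were soaked twice for 1 min each in compound at […] (aqueous), air-dried and rinsed, then hung in sucrose beef-extract medium (pH 7.0) inoculated with late-log S. mutans OMZ-61. Incubation was anaerobic at 37 °C for 24 h, and treatment plus reinoculation were repeated for a second 24 h. Plaque was stained with 1% FD&C Red No. 3 and scored visually. The value is the lowest concentration giving no plaque while medium growth matched control.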

[4] = test system: Escherichia coli; assay: Antimicrobial minimum inhibitory concentration against Escherichia coli 100/B22; type: functional; procedure, shortened: as §1
[5] = test system: Escherichia coli; assay: Minimum inhibitory concentration against Escherichia coli (Vogel); type: functional; procedure, shortened: as §1
[6] = test system: Staphylococcus aureus; assay: Minimum antimicrobial inhibitory concentration against Staphylococcus aureus; type: functional; procedure, shortened: as §1
[7] = test system: Escherichia coli; assay: Antimicrobial minimum inhibitory concentration against Escherichia coli AB1932-1; type: functional; procedure, shortened: as §1
[8] = test system: Proteus mirabilis; assay: Minimum antimicrobial inhibitory concentration against Proteus mirabilis MGH-1; type: functional; procedure, shortened: as §1

| Compound | MIC [1] [µg/mL] | MIC [2] [µg/mL] | Concentration [3] [%] | MIC [4] [µg/mL] | MIC [5] [µg/mL] | MIC [6] [µg/mL] | MIC [7] [µg/mL] | MIC [8] [µg/mL] |
| --- | --- | --- | --- | --- | --- | --- | --- | --- |
| CS(=O)(=O)O.CS(=O)(=O)O.Clc1ccc(N=c2ccn(CCCCCCCCn3ccc(=Nc4ccc(Cl)cc4)cc3)cc2)cc1 | 125 | 31.3 | > 1 | 3.1 | 3.1 | 0.4 | 1.6 | 125 |
| Br.Br.CCCCCCCCCCN=c1ccn(CCCCCCCCCCCCn2ccc(=NCCCCCCCCCC)cc2)cc1 | 15.6 | 31.3 | 0.1 | 15.6 | 7.8 | 2 | 31.3 | 15.6 |
| Br.Br.CCCCC(CC)CN=c1ccn(CCCCCn2ccc(=NCC(CC)CCCC)cc2)cc1 (centres undefined) | 125 | > 125 | > 1 | 15.6 | 15.6 | 0.5 | 7.8 | > 125 |
| CCCCCCCCN=c1ccn(CCCCCCCCCn2ccc(=NCCCCCCCC)cc2)cc1.Cl.Cl | 3.9 | 2 | 0.003 | 1 | 1 | 1 | 1 | 15.6 |
| Br.Br.CCCCCCCCCCN=c1ccn(CCCCCCCCCCn2ccc(=NCCCCCCCCCC)cc2)cc1 | 15.6 | 31.3 | 0.01 | 15.6 | 7.8 | 2 | 15.6 | 7.8 |
| Br.Br.CCCCCCN=c1ccn(CCCCCCCCn2ccc(=NCCCCCC)cc2)cc1 | 125 | 7.8 | > 1 | 3.9 | 3.9 | 0.2 | 2 | > 250 |
| Br.Br.Clc1ccc(N=c2ccn(CCCCCCCn3ccc(=Nc4ccc(Cl)cc4)cc3)cc2)cc1 | > 125 | > 125 | > 1 | 3.9 | 3.9 | 1 | 125 | > 125 |
| Br.Br.Clc1ccc(N=c2ccn(CCCCCCCCCn3ccc(=Nc4ccc(Cl)cc4)cc3)cc2)cc1 | 125 | 7.8 | > 1 | 2 | 1 | 0.6 | 1 | > 125 |
| Br.Br.c1cn(CCCCCCCCCn2ccc(=NC3CCCCC3)cc2)ccc1=NC1CCCCC1 | 500 | 125 | > 1 | 31.3 | 31.3 | 1 | 31.3 | > 500 |
| Br.Br.Fc1ccc(N=c2ccn(CCCCCCn3ccc(=Nc4ccc(F)cc4)cc3)cc2)cc1 | > 62.5 | > 125 | > 1 | 15.6 | 31.3 | 15.6 | 15.6 | > 125 |
| CS(=O)(=O)O.CS(=O)(=O)O.Clc1ccc(N=c2ccn(CCCCCCn3ccc(=Nc4ccc(Cl)cc4)cc3)cc2)cc1 | 500 | 500 | > 1 | 15.6 | 15.6 | 3.9 | 3.9 | 500 |
| CS(=O)(=O)O.CS(=O)(=O)O.Clc1ccc(N=c2ccn(CCCCCCCCCCn3ccc(=Nc4ccc(Cl)cc4)cc3)cc2)cc1 | 62.5 | 3.1 | > 1 | 1.6 | 1.6 | 0.4 | 0.8 | > 125 |
| Br.Br.c1cn(CCCCCCCCn2ccc(=NC3CCCCC3)cc2)ccc1=NC1CCCCC1 | 250 | > 125 | > 1 | 62.5 | 62.5 | 3.9 | 31.3 | > 125 |
| Br.Br.c1cn(CCCCCCCn2ccc(=NC3CCCCC3)cc2)ccc1=NC1CCCCC1 | 125 | > 125 | > 1 | > 125 | > 125 | 7.8 | 125 | > 125 |
| Br.Br.CCCCCCCCN=c1ccn(CCCCCCCn2ccc(=NCCCCCCCC)cc2)cc1 | 31.3 | 1 | 0.005 | 1 | 2 | 0.5 | 1 | 7.8 |
| Br.Br.CCCCCCCCCCN=c1ccn(CCCCCCCn2ccc(=NCCCCCCCCCC)cc2)cc1 | 7.8 | 7.8 | 0.01 | 3.9 | 3.9 | 1 | 3.9 | 3.9 |
| Br.Br.CCCCCCN=c1ccn(CCCCn2ccc(=NCCCCCC)cc2)cc1 | > 250 | > 125 |  | 125 | 125 | 7.8 | 62.5 | > 125 |
| Br.Br.CCCCC(CC)CN=c1ccn(CCCCCCCCCCCCn2ccc(=NCC(CC)CCCC)cc2)cc1 (centres undefined) | 3.9 | 2 | 0.004 | 1 | 1 | 0.5 | 1 | 3.9 |
| Br.Br.CCCCCCN=c1ccn(CCCCCCCn2ccc(=NCCCCCC)cc2)cc1 | > 125 | 15.6 | > 1 | 7.8 | 15.6 | 0.4 | 7.8 | > 125 |
| CCCCCCCN=c1ccn(CCCCCCn2ccc(=NCCCCCCC)cc2)cc1.Cl.Cl | > 62.5 | 3.9 | > 1 | 2 | 3.9 | 0.2 | 2 | > 125 |
| CCCCCCN=c1ccn(CCCCCCCCCCCCn2ccc(=NCCCCCC)cc2)cc1.Cl.Cl | 15.6 | 1 | 0.01 | 0.5 | 1 | 0.2 | 1 | 7.8 |
| Br.Br.CCCCCCCCCCCCN=c1ccn(CCCCCCCCCn2ccc(=NCCCCCCCCCCCC)cc2)cc1 | > 62.5 | > 62.5 | 0.1 | 62.5 | 62.5 | 7.8 | > 62.5 | 62.5 |
| Br.Br.CCCCCCN=c1ccn(CCCCCn2ccc(=NCCCCCC)cc2)cc1 | > 125 | > 125 |  | 62.5 | 125 | 2 | 31.3 | > 250 |
| Br.Br.N=c1ccn(CCCCCCCCCn2ccc(=N)cc2)cc1 | > 500 | 500 | > 1 |  | 250 | 31.3 |  | > 500 |
| Br.Br.N=c1ccn(CCCCCCCCCCCCn2ccc(=N)cc2)cc1 | > 62.5 | > 62.5 | > 1 |  | > 62.5 | 2 |  | > 125 |
